From ChEMBL document CHEMBL3758106, “Antitumor Activity of Americanin A Isolated from the Seeds of Phytolacca americana by Regulating the ATM/ATR Signaling Pathway and the Skp2-p27 Axis in Human Colon Cancer Cells” (J Nat Prod, 2015) come the findings set out here.

Series [1] deals with S-phase kinase-associated protein 1/2 (Homo sapiens) (UniProt Q13309+P63208). The experiment in a line: Inhibition of Skp2/Skp1 protein interaction in human HCT116 cells after 24 hrs by immunoprecipitation assay. It is filed as cell-based. The conditions noted are these: HCT-116. In outline:
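Protein measured by Bradford. Equal protein incubated with Protein G sepharose and the capture antibody (anti-p53, anti-Cul-1 or anti-Skp2) overnight at 4 °C. Bead eluates boiled in Laemmli/2-mercaptoethanol and analysed by Western blot.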

Series [2] deals with HCT-116. The experiment in a line: Induction of reactive oxygen species in human HCT116 cells at 30 uM after 48 hrs by DCFH-DA staining-based flow cytometric analysis (reference value: 5.1%). It is filed as functional. The essentials:
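HCT116 cells seeded overnight, then exposed to test compounds, alone or with NAC, for 48 h in complete medium. Loaded with 20 μM DCFH-DA for 30 min; intracellular ROS in 20 000 cells per group read by flow cytometry as histograms.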

In series [3] the test system is HCT-116. Nature of the series: Induction of apoptosis in human HCT116 cells assessed as early apoptotic cells at 30 uM after 48 hrs by annexin V-FITC/propidium iodide staining-based flow cytometric analysis in presence of NAC (reference value: 1.1%). It is filed as functional.
The test system of series [4] is HCT-116. The experiment in a line: Induction of cell cycle arrest in human HCT116 cells assessed as accumulation at G0/G1 phase at 15 uM after 48 hrs by propidium iodide staining-based flow cytometric analysis in presence of RNase A (reference value: 54.3%). It is filed as functional.
For series [5], the system named is Mus musculus. Nature of the series: Toxicity in nude mouse at 5 to 10 mg/kg, ip administered 3 times per week measured on day 41. It is filed as organism-based. The conditions noted are these: in vivo. In outline:
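Nude mice implanted s.c. in the flank with 2 × 10^6 HCT116 cells. Once tumors reached about 120 mm3, mice were randomized, six per group, to vehicle or compound at 5 or 10 mg/kg ip (200 μL) three times weekly; irinotecan 10 mg/kg ip once weekly as reference. Body weight recorded twice weekly to assess toxicity; study ended day 41.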

The next series deals with CAKI-1. The experiment in a line: Antiproliferative activity against human CAKI-1 cells after 24 to 72 hrs by SRB assay. It is filed as functional, cell-based. The essentials:
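Cells grown in 96-well plates (RPMI 1640; MRC-5 in MEM, 10% FBS, antibiotics) with compound […]; fixed in 10% TCA 30 min at 4 °C, stained 0.4% SRB in 1% acetic acid 1 h, dye dissolved in 10 mM Tris pH 10.0, A515 read; viability as % of solvent control, IC50 by nonlinear regression; mean of three independent experiments.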

For series [6], the system named is HCT-116. Nature of the series: Induction of apoptosis in human HCT116 cells assessed as early apoptotic cells at 30 uM after 48 hrs by annexin V-FITC/propidium iodide staining-based flow cytometric analysis (reference value: 1.1%). It is filed as functional.
Series [7] concerns HCT-116. Nature of the series: Induction of apoptosis in human HCT116 cells assessed as early apoptotic cells at 7.5 uM after 48 hrs by annexin V-FITC/propidium iodide staining-based flow cytometric analysis (reference value: 1.6%). It is filed as functional.
The nature of series [8]: Antiproliferative activity against p53-expressing human HCT116 cells assessed as cell viability after 72 hrs by SRB assay. It is filed as functional, cell-based. The conditions noted are these: HCT-116, 72 h. In outline:
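p53 wild-type and p53-null HCT116 cells in 96-well plates treated 72 h; SRB assay (TCA fix, SRB stain, Tris pH 10.0 solubilisation, A515); viability vs solvent control, IC50 by nonlinear regression.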

Series [9] is described as follows: Antitumor activity against human HCT116 cells xenografted in nude mouse assessed as tumor growth inhibition at 5 mg/kg, ip administered 3 times per week measured on day 41. It is filed as functional. The conditions noted are these: HCT-116, ip, 984 h, read-out: TGI. The essentials:
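Nude mice given 2 × 10^6 HCT116 cells subcutaneously in flank; at ~120 mm3 randomised, six per group; ip dosing in 200 μL, test agent 5 or 10 mg/kg three times weekly, irinotecan 10 mg/kg once weekly; tumour volume measured twice weekly to day 41; body weight tracked for toxicity.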

For series [10], the system named is HCT-116. The experiment in a line: Induction of morphological change in human HCT116 cells assessed as loss of contact with adjacent cells at 30 uM after 24 to 48 hrs by phase contrast microscopic analysis. It is filed as functional, cell-based. The essentials: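 HCT116 cells incubated with compound for 24 h, then viewed and photographed under phase-contrast microscopy; also examined at 48 h.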

Series [11] can be described thus: Antiproliferative activity against human HCT116 cells assessed as cell viability after 72 hrs by SRB assay. It is filed as functional, cell-based. The conditions noted are these: HCT-116, 72 h. The essentials: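 HCT116 cells in 96-well plates exposed 24, 48 or 72 h; TCA fixation, 0.4% SRB staining, dye solubilised in 10 mM Tris pH 10.0, absorbance at 515 nm; viability relative to solvent-treated control.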

Series [12] is described as follows: Upregulation of phosphorylated ATM expression in human HCT116 cells at 1 hr by Western blot analysis. Conditions: HCT-116. It is filed as functional, cell-based.
For series [13], the system named is Mus musculus. Nature of the series: Downregulation of Ki-67 in human HCT116 cells xenografted in nude mouse at 5 to 10 mg/kg, ip administered 3 times per week measured on day 41 by […]. It is filed as functional, organism-based. Conditions: HCT-116. In outline: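 Formalin-fixed, paraffin-embedded xenograft sections (mice dosed ip three times weekly) probed with antibodies, detected by LSAB/HRP, counterstained with H&E, imaged by inverted phase-contrast microscopy.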

In series [14] the test system is HCT-116. The experiment in a line: Induction of apoptosis in human HCT116 cells assessed as viable cells at 30 uM after 48 hrs by annexin V-FITC/propidium iodide staining-based flow cytometric analysis (reference value: 87.4%). It is filed as functional. The conditions noted are these: HCT-116, 48 h, read-out: Activity.

pIC50: −log10 of the molar value. Active and inactive are the calls of the source. No cut-off for these calls is given here.

Chain of S-phase kinase-associated protein 1/2 (Homo sapiens) (P63208 whole entry, looked up): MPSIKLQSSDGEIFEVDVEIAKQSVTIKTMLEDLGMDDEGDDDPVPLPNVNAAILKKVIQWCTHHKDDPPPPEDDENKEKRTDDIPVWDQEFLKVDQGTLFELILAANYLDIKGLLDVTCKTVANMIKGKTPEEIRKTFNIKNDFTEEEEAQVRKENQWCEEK
Chain of S-phase kinase-associated protein 1/2 (Homo sapiens) (Q13309 whole entry, looked up): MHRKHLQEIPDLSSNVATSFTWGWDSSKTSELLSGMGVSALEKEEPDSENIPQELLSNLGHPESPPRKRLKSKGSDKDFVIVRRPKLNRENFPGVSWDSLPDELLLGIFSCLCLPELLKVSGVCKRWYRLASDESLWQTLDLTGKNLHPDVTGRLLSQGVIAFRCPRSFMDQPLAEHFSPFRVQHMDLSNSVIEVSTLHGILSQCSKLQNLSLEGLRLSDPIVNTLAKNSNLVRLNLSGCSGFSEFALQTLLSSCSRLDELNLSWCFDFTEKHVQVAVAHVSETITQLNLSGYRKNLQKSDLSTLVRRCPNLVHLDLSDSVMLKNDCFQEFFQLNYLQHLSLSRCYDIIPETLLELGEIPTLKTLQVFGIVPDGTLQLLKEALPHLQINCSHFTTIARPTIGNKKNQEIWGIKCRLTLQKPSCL

On to `O=C/C=C/c1ccc2c(c1)O[C@@H](CO)[C@H](c1ccc(O)c(O)c1)O2` [AMERICANIN A], for which, in series [1], the inhibition entry was “inactive”. Moreover, the Activity in the series on HCT-116 [2] is on record as 47.4%; in the series on HCT-116 [3], 2.7%; in the series on HCT-116 [4], 23.4%; in the series with Mus musculus [5], “Non-toxic”; in the series on HCT-116 [6] it was 7%; in the series with HCT-116 [7], 3%. Besides, the Activity result in series [12] is “Dose-dependent effect”. Moreover, the results for the pIC50 (in the series with CAKI-1; in [8]; in series [11]) were 4.18, 5.08 and 5.06, respectively. Besides, in series [9], the inhibition in vivo at 5 mg/kg was 45%. For the same molecule, the result in the series on HCT-116 [10] and in the series on Mus musculus [13] was Active. For the same molecule, the viability at 30 µM in the series with HCT-116 [14] worked out at 51.4%.
